Reference: paper PMC8547165 (Environmental science & technology, 2021)

Legend:
[1] = QAC levels in human blood; type: in vivo; conditions: human serum, n = 111; for Median concentration: non-detects = 1/2 MDL
[2] = Hepatic clearance in vitro-in vivo extrapolation; parameters: species or system human; conditions: IVIVE
Method in brief: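 Human liver microsomes (1 mg/mL) in 50 mM phosphate pH 7.4 with 3 mM MgCl2, 0.5 uM substrate, 0.5% DMSO, NADPH-generating system, 37 °C, triplicate, stopped at 0–3 h; depletion fitted mono-exponentially for CLin vitro. Unbound fraction from NSB-corrected serum ultrafiltration and 60-min blood/serum ratio. Scaled by 34 mg microsomal protein/g liver, hepatic blood flow 42.6 mL/h/g liver.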

SMILES | Maximum concentration ([1]; before COVID-19 (2019)) [ng/mL] | Minimum concentration ([1]; before COVID-19 (2019)) | Median concentration ([1]; before COVID-19 (2019)) | Maximum concentration ([1]; during COVID-19 (2020)) [ng/mL] | Minimum concentration ([1]; during COVID-19 (2020)) | Median concentration ([1]; during COVID-19 (2020)) | Fold lower CLinvivo than C14- and C16-ATMACs [2]
CCCCCCCCCCCCCCCCCC[N+](C)(C)C [C18-ATMAC] | 0.171 | <MDL | <MDL | 3.62 | <MDL | <MDL | 
CCCCCCCCCCCCCCCCCC[N+](C)(C)Cc1ccccc1 [C18-BAC] | 2.14 | <MDL | <MDL | 1.41 | <MDL | 0.180 ng/mL | 
CCCCCCCC[N+](C)(C)Cc1ccccc1 [C8-BAC] | 0.196 | <MDL | <MDL | 0.433 | <MDL | 0.055 ng/mL | 
CCCCCCCC[N+](C)(C)CCCCCCCC [C8-DDAC] | 0.447 | <MDL | <MDL | 0.219 | <MDL | <MDL | 
CCCCCCCCCC[N+](C)(C)CCCCCCCCCC [C10-DDAC] | 0.206 | <MDL | <MDL | 0.620 | <MDL | 0.089 ng/mL | 
CCCCCCCCCC[N+](C)(C)Cc1ccccc1 [C10-BAC] | 0.166 | <MDL | <MDL | 1.45 | <MDL | <MDL | 
CCCCCCCCCCCCCC[N+](C)(C)C [C14-ATMAC] | 1.86 | <MDL | 0.667 ng/mL | 3.75 | <MDL | 0.929 ng/mL | 
CCCCCCCCCCCC[N+](C)(C)Cc1ccccc1 [C12-BAC] | 1.40 | <MDL | 0.289 ng/mL | 22.1 | <MDL | 0.634 ng/mL | 
CCCCCCCCCCCCCCCC[N+](C)(C)C [C16-ATMAC] | 5.65 | <MDL | <MDL | 3.53 | <MDL | 0.966 ng/mL | 
CCCCCCCCCCCC[N+](C)(C)C [C12-ATMAC] | 8.55 | <MDL | 0.981 ng/mL | 6.84 | <MDL | 0.612 ng/mL | 2-4 times
CCCCCCCCCCCCCCCC[N+](C)(C)CCCCCCCCCCCCCCCC [C16-DDAC] | 0.142 | <MDL | <MDL | 0.576 | <MDL | <MDL | 
CCCCCCCCCCCCCCCC[N+](C)(C)Cc1ccccc1 [C16-BAC] | 0.800 | <MDL | 0.080 ng/mL | 16.4 | <MDL | 0.346 ng/mL | 
CCCCCCCCCCCCCCCCCC[N+](C)(C)CCCCCCCCCCCCCCCCCC [C18-DDAC] | 5.77 | <MDL | <MDL | 5.35 | <MDL | <MDL | 
CCCCCCCCCCCCCC[N+](C)(C)Cc1ccccc1 [C14-BAC] | 2.36 | <MDL | 0.490 ng/mL | 40.1 | <MDL | 1.14 ng/mL | 
CCCCCCCCCCCCCC[N+](C)(C)CCCCCCCCCCCCCC [C14-DDAC] | 0.522 | <MDL | <MDL | 0.795 | <MDL | <MDL | 
